ChEMBL document CHEMBL3616466, “Pyrazolo[3,4-h]quinolines promising photosensitizing agents in the treatment of cancer” (Eur J Med Chem, 2015)
Active and inactive are the calls of the source. The rule behind the calls is not given here.

Columns and labels:
MCF7 [1] = experiment: Photocytotoxicity against human MCF7 cells assessed as growth inhibition at 3.75 J/cm'2 irradiation for 30 mins followed by drug treated for 72 hrs by MTT assay; type: functional; conditions: MCF7, light or radiation study
How it was run: (§1)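 Cells seeded at 5 × 10³ per well and pre-incubated 24 h. Drug dilutions in HBSS (pH 7.2, from DMSO stock) added for 30 min at 37 °C, then UV-A irradiation at the stated dose. Drug solution then replaced with culture medium and plates incubated 72 h. Viability by MTT; GI50 from concentration series.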

Jurkat [2] = experiment: Induction of apoptosis in human Jurkat cells assessed as ROS production at 1 to 2 uM using HE and DCFDA staining measured 24 hrs post 2.5 J/cm'2 irradiation by FACS assay; type: functional, cell-based
Jurkat [3] = experiment: Photocytotoxicity against human Jurkat cells assessed as growth inhibition at 1.25 J/cm'2 irradiation for 30 mins followed by drug treated for 72 hrs by MTT assay; type: functional; conditions: light or radiation study; how it was run: as §1
A549 [4] = experiment: Photocytotoxicity against human A549 cells assessed as inhibition of colony formation at 2.5 J/cm'2 irradiation after 1 to 2 weeks using crystal violet staining by optical microscopy; type: functional, cell-based
How it was run: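 A-549 cells (10 × 10³) plated in dishes. After 24 h, irradiated at 2.5 J/cm² with compound at varying concentrations. Medium replaced, then cultured 1–2 weeks with medium changes every 2–3 days. Stained with crystal violet; colonies of ≥50 cells counted visually. Expressed as % of untreated cells; mean ± SEM of three experiments.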

MCF7 [5] = experiment: Photocytotoxicity against human MCF7 cells assessed as growth inhibition at 2.5 J/cm'2 irradiation for 30 mins followed by drug treated for 72 hrs by MTT assay; type: functional; conditions: MCF7, light or radiation study; how it was run: as §1
[6] = Induction of superoxide anion generation measured after UV-A irradiation by NBT reduction assay; type: physicochemical
How it was run: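 Compound (10⁻⁵ M) with nitroblue tetrazolium (1.6 × 10⁻⁴ M) in carbonate buffer pH 10 irradiated with increasing UV-A doses. Absorbance at 560 nm followed as the superoxide read-out.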

A549 [7] = experiment: Photocytotoxicity against human A549 cells assessed as growth inhibition at 3.75 J/cm'2 irradiation for 30 mins followed by drug treated for 72 hrs by MTT assay; type: functional; conditions: A549, light or radiation study; how it was run: as §1
Jurkat [8] = experiment: Induction of apoptosis in human Jurkat cells assessed as reduction in mitochondrial potential at 1 to 2 uM using JC-1 staining measured 24 hrs post 2.5 J/cm'2 irradiation by FACS assay; type: functional, cell-based
How it was run: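 At 24 h after 2.5 J/cm² irradiation with compound at 1 or 2 µM, Jurkat cells were pelleted and resuspended in HBSS with 1 µM JC-1. After 10 min at 37 °C, fluorescence read at 530 and 590 nm by flow cytometry. Mean ± SEM, n=3.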

Jurkat [9] = experiment: Induction of apoptosis in human Jurkat cells assessed as increase in cleaved caspase 3 level at 1 uM measured 24 hrs post 2.5 J/cm'2 irradiation by Western blot analysis; type: functional, cell-based
How it was run: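 Jurkat cells irradiated (2.5 J/cm²) with compound at 1 µM. At 24 h, cells washed in cold PBS and lysed on ice for 20 min. 20 µg protein run on 8–16% gradient gels and transferred to nitrocellulose. Probed with rabbit anti-caspase-3 and β-actin (1:1000, 2 h), then peroxidase anti-rabbit IgG; ECL detection.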

HL-60 [10] = experiment: Photocytotoxicity against human HL60 cells assessed as growth inhibition at 2.5 J/cm'2 irradiation for 30 mins followed by drug treated for 72 hrs by MTT assay; type: functional; conditions: HL-60, light or radiation study; how it was run: as §1
Jurkat [11] = experiment: Induction of apoptosis in human Jurkat cells assessed as lysosome death at 1 to 2 uM using acridine orange staining measured 24 hrs post 2.5 J/cm'2 irradiation by flow cytometry; type: functional, cell-based
MCF7 [12] = experiment: Ratio of angelicin GI50 to compound GI50 for human MCF7 cells assessed as growth inhibition at 3.75 J/cm'2 irradiation for 30 mins followed by drug treated for 72 hrs by MTT assay; type: functional
How it was run: (§2)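 Cells were pre-incubated 30 min at 37 °C with drug in HBSS, irradiated, then drug replaced with medium. Ratio is angelicin GI50 divided by compound GI50.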

Escherichia coli = experiment: Induction of DNA damage in Escherichia coli pBR322 DNA measured at 7.5 J/cm'2 UV-A irradiation by neutral agarose electrophoresis
How it was run: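 pBR322 plasmid (100 ng) in 10 mM phosphate buffer pH 7.2 irradiated at 7.5 J/cm² UV-A with compound at a compound/DNA ratio of 3/1. Aliquots incubated at 37 °C with Fpg or Endo III. Run on 1% agarose in TAE at 70 V for 4 h; supercoiled, open circular and linear bands quantified.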

A549 [13] = experiment: Photocytotoxicity against human A549 cells assessed as growth inhibition at 2.5 J/cm'2 irradiation for 30 mins followed by drug treated for 72 hrs by MTT assay; type: functional; conditions: A549, light or radiation study; how it was run: as §1
Jurkat [14] = experiment: Photocytotoxicity against human Jurkat cells assessed as reduction of cell survival at 0.2 uM measured 72 hrs post 2.5 J/cm'2 irradiation by MTT assay in the presence of vitamin E, NaN3, DABCO, DMTU and MANN; type: functional, cell-based
How it was run: (§3)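 Jurkat cells irradiated at 2.5 J/cm² with compound in HBSS together with a scavenger: vitamin E 60 µM, NaN₃ 10 mM, DABCO 1 mM, GSH 1 mM, DMTU 1 mM or mannitol 10 mM. Medium replaced after irradiation; viability by MTT 72 h later.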

LoVo [15] = experiment: Ratio of angelicin GI50 to compound GI50 for human LoVo cells assessed as growth inhibition at 3.75 J/cm'2 irradiation for 30 mins followed by drug treated for 72 hrs by MTT assay; type: functional; how it was run: as §2
LoVo [16] = experiment: Photocytotoxicity against human LoVo cells assessed as growth inhibition at 3.75 J/cm'2 irradiation for 30 mins followed by drug treated for 72 hrs by MTT assay; type: functional; conditions: light or radiation study; how it was run: as §1
HL-60 [17] = experiment: Photocytotoxicity against human HL60 cells assessed as growth inhibition at 1.25 J/cm'2 irradiation for 30 mins followed by drug treated for 72 hrs by MTT assay; type: functional; conditions: HL-60, light or radiation study; how it was run: as §1
Jurkat [18] = experiment: Induction of lipid peroxidation in human Jurkat cells at 2 uM measured 24 hrs post 2.5 J/cm'2 irradiation by TBA assay; type: functional, cell-based
How it was run: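 TBA test for TBARS performed on supernatant medium and on cell lysates 24 h post-irradiation. Mean ± SEM of three experiments.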

Jurkat [19] = experiment: Photocytotoxicity against human Jurkat cells assessed as growth inhibition at 2.5 J/cm'2 irradiation for 30 mins followed by drug treated for 72 hrs by MTT assay; type: functional; conditions: light or radiation study; how it was run: as §1
Jurkat [20] = experiment: Induction of apoptosis in human Jurkat cells assessed as reduction in alive cells using Annexin-V and propidium iodide staining at 1 to 2 uM measured 24 hrs post 2.5 J/cm'2 irradiation by flow cytometry analysis; type: functional, cell-based
How it was run: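 Jurkat cells irradiated (2.5 J/cm²) with compound at 1 or 2 µM. After 24 h, co-stained with Annexin V-FITC and PI and analysed by flow cytometry (excitation 488 nm; emission 525 and 585 nm). Mean of three independent experiments.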

[21] = Induction of singlet oxygen generation measured after UV-A irradiation by RNO bleaching assay; type: physicochemical
How it was run: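 Compound (2.2 × 10⁻⁵ M), RNO (4 × 10⁻⁵ M) and imidazole (4 × 10⁻⁵ M) in phosphate buffer pH 7.3 irradiated with increasing UV-A doses. Absorbance read at 440 nm; reported as % RNO bleaching.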

LoVo [22] = experiment: Photocytotoxicity against human LoVo cells assessed as growth inhibition at 2.5 J/cm'2 irradiation for 30 mins followed by drug treated for 72 hrs by MTT assay; type: functional; conditions: light or radiation study; how it was run: as §1
A549 [23] = experiment: Cytotoxicity against human A549 cells assessed as growth inhibition after 72 hrs by MTT assay; type: functional; conditions: A549, 72 h
How it was run: (§4)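 Cells (5 × 10³ per well) pre-incubated 24 h at 37 °C, 5% CO₂, then exposed in the dark to serial concentrations diluted from DMSO stock into complete medium for 72 h at 37 °C. Viability read by MTT; GI50 derived. LoVo in Ham's F-12, MCF-7 and A-549 in DMEM, all with 10% FBS and penicillin/streptomycin.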

Jurkat [24] = experiment: Cytotoxicity against human Jurkat cells assessed as growth inhibition after 72 hrs by MTT assay; type: functional
LoVo [25] = experiment: Cytotoxicity against human LoVo cells assessed as growth inhibition after 72 hrs by MTT assay; type: functional; how it was run: as §4
MCF7 [26] = experiment: Cytotoxicity against human MCF7 cells assessed as growth inhibition after 72 hrs by MTT assay; type: functional; conditions: MCF7, 72 h; how it was run: as §4
Jurkat [27] = experiment: Photocytotoxicity against human Jurkat cells assessed as cell survival at 0.5 uM measured 72 hrs post 2.5 J/cm'2 irradiation by MTT assay in presence of lipophilic scavengers; type: functional, cell-based; how it was run: as §3
HL-60 [28] = experiment: Cytotoxicity against human HL60 cells assessed as growth inhibition after 72 hrs by MTT assay; type: functional; conditions: HL-60, 72 h
Jurkat [29] = experiment: Photocytotoxicity against human Jurkat cells assessed as reduction of cell survival at 0.5 uM measured 72 hrs post 2.5 J/cm'2 irradiation by MTT assay in the presence of vitamin E, NaN3, DABCO, DMTU and MANN; type: functional, cell-based; how it was run: as §3

| SMILES | GI50 (MCF7 [1]) [µM] | Activity (Jurkat [2]) | GI50 (Jurkat [3]) [µM] | Activity (A549 [4]) | GI50 (MCF7 [5]) [µM] | GI50 (A549 [7]) [µM] | Activity (Jurkat [8]) | Activity (Jurkat [9]) | GI50 (HL-60 [10]) [µM] | Activity (Jurkat [11]) | GI50 (A549 [13]) [µM] | GI50 (LoVo [16]) [µM] | GI50 (HL-60 [17]) [µM] | GI50 (Jurkat [19]) [µM] | GI50 (LoVo [22]) [µM] | GI50 (A549 [23]) [µM] | GI50 (Jurkat [24]) [µM] | GI50 (LoVo [25]) [µM] | GI50 (MCF7 [26]) [µM] | GI50 (HL-60 [28]) [µM] | other results |
| --- | --- | --- | --- | --- | --- | --- | --- | --- | --- | --- | --- | --- | --- | --- | --- | --- | --- | --- | --- | --- | --- |
| Cn1c(=O)c(S(=O)(=O)c2ccccc2)cc2ccc3c(cnn3-c3ccc(Cl)cc3)c21 | 0.17 | Active | 0.2 | Dose-dependent effect | 0.33 | 0.08 | Active | Active | 0.31 | Active | 0.26 | 0.04 | 0.39 | 0.1 | 0.16 | – | – | – | – | – | Activity [6]: Active; Ratio IC50 (MCF7 [12]): 8; Activity (Escherichia coli): inactive; Activity (Jurkat [14]): inactive; Ratio IC50 (LoVo [15]): 27; Activity (Jurkat [18]): Active; Activity (Jurkat [20]): Active; Activity [21]: Active |
| COc1ccc(-n2ncc3c2CCc2cc(S(=O)(=O)c4ccccc4)c(OC)nc2-3)cc1 | 1.18 | inactive | 1.15 | Dose-dependent effect | 2.53 | 1.52 | Active | inactive | 0.72 | inactive | 4.02 | 0.53 | 5.29 | 0.64 | 3.56 | > 20 | 12.5 | > 20 | > 20 | > 20 | Activity (Jurkat [27]): inactive; Activity (Escherichia coli): inactive; Activity (Jurkat [18]): Active; Activity (Jurkat [20]): Active; Activity (Jurkat [29]): inactive |
| O=c1[nH]c2c(cc1S(=O)(=O)c1ccccc1)CCc1c-2cnn1-c1ccccc1 | > 20 | – | > 20 | – | > 20 | 14.1 | – | – | > 20 | – | > 20 | > 20 | > 20 | > 20 | > 20 | 10.8 | 20 | > 20 | 11.5 | > 20 | – |
| COc1nc2c(cc1S(=O)(=O)c1ccccc1)CCc1c-2cnn1-c1ccc(Cl)cc1 | 1.69 | inactive | 0.72 | Dose-dependent effect | 7.09 | 1.49 | Active | inactive | 0.48 | inactive | 5.28 | 0.73 | 4.03 | 0.43 | 5.53 | > 20 | 11.3 | > 20 | > 20 | > 20 | Activity (Jurkat [27]): inactive; Activity (Escherichia coli): inactive; Activity (Jurkat [18]): Active; Activity (Jurkat [20]): Active |
| Cn1c2c(cc(S(=O)(=O)c3ccccc3)c1=O)CCc1c-2cnn1-c1cccc(Cl)c1 | 9.01 | – | > 20 | – | 12.7 | 8.4 | – | – | 2.44 | – | > 20 | 7.54 | > 20 | 2.81 | 13.1 | > 20 | 11.3 | > 20 | > 20 | > 20 | – |
| COc1ccc(-n2ncc3c4nc(OC)c(S(=O)(=O)c5ccccc5)cc4ccc32)cc1 | 0.59 | – | 1.5 | – | 1.23 | 0.09 | – | – | 0.76 | – | 0.35 | 0.16 | 0.99 | 0.54 | 0.42 | > 20 | > 20 | > 20 | 16.2 | > 20 | – |
| O=c1c(S(=O)(=O)c2ccccc2)cc2c(n1Cc1ccccc1)-c1cnn(-c3ccc(Cl)cc3)c1CC2 | 9.89 | – | > 20 | – | > 20 | 6.64 | – | – | 7.17 | – | > 20 | 3.72 | > 20 | 4.97 | 11.1 | > 20 | 13.6 | > 20 | > 20 | 11.6 | – |
| COc1nc2c(cc1S(=O)(=O)c1ccccc1)CCc1c-2cnn1-c1ccccc1 | 1.84 | – | 3.65 | – | 2.47 | 2.89 | – | – | 0.79 | – | 7.56 | 1.1 | 2.83 | 0.71 | 3.14 | > 20 | 12.1 | > 20 | > 20 | > 20 | – |
